The results in this text go back to ChEMBL document CHEMBL4699485, “Discovery and Development of SPR519 as a Potent, Selective, and Orally Bioavailable Inhibitor of PI3Kα and mTOR Kinases for the Treatment of Solid Tumors” (J Med Chem, 2020).

Active and inactive are the calls of the source. No cut-off for these calls is given here. A value given as a limit tells only on which side of the number the result lay.

For data set [1], the target named is PI3-kinase p110-alpha/p85-alpha (Homo sapiens, UniProt P42336). In words: Inhibition of recombinant human full-length N-terminal His-tagged p110 alpha/p85 alpha expressed in baculovirus expression system using PIP2 as substrate preincubated for 15 mins followed by substrate addition and measured after 60 mins by ADP HiLyte 647 tracer bound ADP2 antibody-Tb conjugate based HTRF assay. In outline:
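PI3Kα at 150 ng/mL (diluted stock) in 50 mM HEPES pH 7.4, 3 mM MgCl2, 2 mM DTT, 0.05% CHAPS, 50 mM NaCl, 1 mM EGTA. Compound tested over 10–0.001 µM. Final reaction held 50 µM PIP2 and 1 µM ATP. Detection mix added for 1 h, then 665/615 nm ratio read. % inhibition versus concentration fitted by four-parameter nonlinear regression to give IC50.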
A general note: TR-FRET usually uses a lanthanide donor and a delayed reading to cut background.

The test system of another data set is A2780. Description: Antiproliferative activity against human A2780 cells after 48 hrs by MTT assay. The conditions noted are these: A2780, 48 h. Type of data set: functional, cell-based. In outline: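 A2780 cells grown in DMEM with 10% FBS, L-glutamine and antibiotics, seeded at 10000 cells/well and allowed to adhere overnight. Treated 48 h across 20 µM–0.001 µM. MTT (5 mg/mL in PBS) added for 4 h, formazan dissolved in DMSO, absorbance read at 550 nm. % inhibition fit to a four-parameter log inhibitor vs response curve.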
Background: Formazan colour is commonly taken as a measure of viable cells.

Data set [2] can be described thus: Drug uptake in Swiss mouse plasma at 10 mg/kg, po via gavage by LC-MS/MS analysis. The data set is classed as ADME, organism-based. As to conditions: in vivo. An outline of the steps: (§1)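 Female Swiss mice (n=3/group), fasted overnight, given single oral gavage dose in 0.5% CMC/0.5% Tween 80 (10 mL/kg) at 1, 3 or 10 mg/kg. Serial blood sampling at 0.16–8 h into heparinized tubes. Plasma extracted with acetonitrile containing verapamil internal standard and quantified by LC-MS/MS. Cmax, Tmax, AUC and t1/2 derived from the concentration–time profile.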

The target in data set [3] is Serine/threonine-protein kinase mTOR (Homo sapiens, UniProt P42345). Description: Inhibition of recombinant human GST-tagged mTOR catalytic domain (1360 to 2549 residues) expressed in baculovirus expression system using GFP-4E-BP1 as substrate preincubated for 15 mins followed by substrate addition and measured after 60 mins by TR-FRET assay. An outline of the steps:
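Recombinant mTOR (FRAP1) was preincubated 15 min with serially diluted compound (10 µM–0.0005 µM, DMSO) in kinase buffer, 10 µL reaction. GFP-4E-BP1 (400 nM final) and ATP (8 µM final) were added and the reaction ran 1 h at RT. Quench buffer with Tb-anti-p4E-BP1 (pThr46) was added for 1 h at RT. TR-FRET 520/486 nm ratio was fitted by four-parameter sigmoidal regression.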

The next data set deals with PC-3. In words: Antiproliferative activity against human PC-3 cells after 48 hrs by MTT assay. Type of data set: functional, cell-based. As to conditions: PC-3, 48 h. An outline of the steps:
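PC3 cells grown in RPMI 1640 with 10% FBS and 1% penicillin/streptomycin at 37 °C, 5% CO2, seeded at 10000 cells/well. Treated 48 h across 20 µM–0.001 µM. MTT (5 mg/mL in PBS) added for 4 h, then DMSO solubilization and absorbance at 550 nm. Four-parameter nonlinear fit of % inhibition.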

Another data set has as its system SK-OV-3. In words: Antiproliferative activity against human SK-OV-3 cells after 48 hrs by MTT assay. The data set is classed as functional, cell-based. As to conditions: SK-OV-3, 48 h. An outline of the steps: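 SK-OV-3 cells grown in McCoy's 5a with 10% FBS, 100 U/mL penicillin and 100 µg/mL streptomycin at 37 °C, 5% CO2, seeded at 10000 cells/well. Treated 48 h across 20 µM–0.001 µM. MTT (5 mg/mL in PBS) added for 4 h, DMSO solubilization, absorbance read at 550 nm. Four-parameter curve fit of % inhibition.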

The nature of data set [4]: Metabolic stability in dog liver microsomes assessed as parent compound remaining at 10 uM remaining after 120 mins in presence of NADPH by HPLC analysis. The data set is classed as ADME, Canis lupus familiaris, Microsome. The conditions noted are these: read-out: Stabilty. In outline: (§2)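 Compound at 10 µM was incubated with 0.5 mg/mL liver microsomes and 1 mM NADPH (final). Samples were taken at 0, 15, 30, 60 and 120 min and stopped with acetonitrile, then centrifuged and the supernatant analysed by HPLC. Percent parent remaining was set relative to the 0 min peak area (100%).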
(Liver microsomes are a subcellular fraction often used to study metabolism.)

Data set [5] in a line: Metabolic stability in mouse liver microsomes assessed as parent compound remaining at 10 uM remaining after 120 mins in presence of NADPH by HPLC analysis. Type of data set: ADME, Microsome. The conditions noted are these: read-out: Stabilty. An outline of the steps: as §2
Data set [6] can be described thus: Metabolic stability in human liver microsomes assessed as parent compound remaining at 10 uM remaining after 120 mins in presence of NADPH by HPLC analysis. Type of data set: ADME, Microsome. As to conditions: read-out: Stabilty. In outline:
as §2

A short description of data set [7]: AUC in Swiss mouse at 3 mg/kg, po via gavage by LC-MS/MS analysis. Type of data set: ADME, organism-based. Details: dose 3 mg/kg. As to conditions: in vivo. An outline of the steps:
as §1

Data set [8] can be described thus: Cmax in Swiss mouse at 3 mg/kg, po via gavage by LC-MS/MS analysis. Type of data set: ADME, organism-based. Details: route oral, dose 3 mg/kg. As to conditions: in vivo. In outline:
as §1

Data set [9] is described as follows: Tmax in Swiss mouse at 3 mg/kg, po via gavage by LC-MS/MS analysis. Type of data set: ADME, organism-based. The conditions noted are these: in vivo. An outline of the steps:
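Female Swiss mice (n=3/group) were fasted overnight, then gavaged with compound in 0.5% CMC/0.5% Tween 80 at 10 mL/kg. Serial blood samples at 0.16, 0.5, 1, 2, 4, 6 and 8 h were taken into heparinized tubes and spun to plasma. Plasma was extracted with acetonitrile containing verapamil (400 ng/mL) and quantified by LC-MS/MS against plasma calibration curves. Tmax was derived from the concentration–time profile.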

Data set [10] is described as follows: Elimination half life in Swiss mouse at 3 mg/kg, po via gavage by LC-MS/MS analysis. Type of data set: ADME, organism-based. As to conditions: in vivo, read-out: beta t1/2 (converted). In outline:
as §1

The species named for a further data set is Homo sapiens. In words: Channel blockade of human ERG G601S mutant expressed in mammalian expression system assessed as effect on surface expression of channel at 1 to 30 uM by HERG-Lite assay. As to conditions: dose microM 1-30. In outline: (§3)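 HERG-lite assay scoring both channel blocking and trafficking inhibition, with test compound at 1, 10 and 30 µM. Geldanamycin (1 µM) served as the trafficking-inhibition reference and astemizole as the standard hERG binder.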

The target of data set [11] is T1, Voltage-gated inwardly rectifying potassium channel KCNH2 (Homo sapiens, UniProt Q12809). Description: Inhibition of human ERG channel trafficking expressed in mammalian expression system at 1 to 30 uM by HERG-Lite assay. The conditions noted are these: dose 1-30 µM. An outline of the steps:
as §3

The target in data set [12] is T1, Voltage-gated inwardly rectifying potassium channel KCNH2. Description: Inhibition of human ERG by patch-clamp assay.
For another data set, the target named is Cytochrome P450 3A4 (Homo sapiens, UniProt P08684). In words: Inhibition of CYP3A4 in human liver microsomes using isoform-specific probe substrates preincubated for 5 mins followed by NADPH addition by LC-MS/MS analysis. Type of data set: ADME. In outline: (§4)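 Human liver microsomes premixed with buffer and a CYP-specific FDA-recommended probe substrate, then spiked with inhibitor, in duplicate. After 5 min preincubation at 37 °C, reaction started with NADPH and run at 37 °C for a set time, then quenched. Metabolite formation quantified by HPLC/LC-MS/MS to derive the concentration giving 50% inhibition.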

A further data set addresses Cytochrome P450 2C19 (Homo sapiens, UniProt P33261). Description: Inhibition of CYP2C19 in human liver microsomes using isoform-specific probe substrates preincubated for 5 mins followed by NADPH addition by LC-MS/MS analysis. The data set is classed as ADME. In outline: as §4
The target in a further data set is Cytochrome P450 2D6 (Homo sapiens, UniProt P10635). In words: Inhibition of CYP2D6 in human liver microsomes using isoform-specific probe substrates preincubated for 5 mins followed by NADPH addition by LC-MS/MS analysis. Type of data set: ADME. In outline: as §4
Chain of Cytochrome P450 2D6 (P10635 whole entry, canonical isoform): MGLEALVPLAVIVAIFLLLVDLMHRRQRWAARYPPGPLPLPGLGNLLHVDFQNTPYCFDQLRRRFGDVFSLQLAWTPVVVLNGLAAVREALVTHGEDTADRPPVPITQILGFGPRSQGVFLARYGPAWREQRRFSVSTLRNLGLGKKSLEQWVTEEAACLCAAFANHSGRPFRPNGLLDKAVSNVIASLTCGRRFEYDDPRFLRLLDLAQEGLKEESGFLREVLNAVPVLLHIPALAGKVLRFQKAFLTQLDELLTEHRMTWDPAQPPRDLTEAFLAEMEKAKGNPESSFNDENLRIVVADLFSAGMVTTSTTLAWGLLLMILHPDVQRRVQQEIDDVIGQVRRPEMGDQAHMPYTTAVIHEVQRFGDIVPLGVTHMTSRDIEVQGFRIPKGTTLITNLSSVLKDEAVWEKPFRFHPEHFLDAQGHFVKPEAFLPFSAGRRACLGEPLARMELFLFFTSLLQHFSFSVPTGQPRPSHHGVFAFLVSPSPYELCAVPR

Chain of PI3-kinase p110-alpha/p85-alpha (P27986 whole entry): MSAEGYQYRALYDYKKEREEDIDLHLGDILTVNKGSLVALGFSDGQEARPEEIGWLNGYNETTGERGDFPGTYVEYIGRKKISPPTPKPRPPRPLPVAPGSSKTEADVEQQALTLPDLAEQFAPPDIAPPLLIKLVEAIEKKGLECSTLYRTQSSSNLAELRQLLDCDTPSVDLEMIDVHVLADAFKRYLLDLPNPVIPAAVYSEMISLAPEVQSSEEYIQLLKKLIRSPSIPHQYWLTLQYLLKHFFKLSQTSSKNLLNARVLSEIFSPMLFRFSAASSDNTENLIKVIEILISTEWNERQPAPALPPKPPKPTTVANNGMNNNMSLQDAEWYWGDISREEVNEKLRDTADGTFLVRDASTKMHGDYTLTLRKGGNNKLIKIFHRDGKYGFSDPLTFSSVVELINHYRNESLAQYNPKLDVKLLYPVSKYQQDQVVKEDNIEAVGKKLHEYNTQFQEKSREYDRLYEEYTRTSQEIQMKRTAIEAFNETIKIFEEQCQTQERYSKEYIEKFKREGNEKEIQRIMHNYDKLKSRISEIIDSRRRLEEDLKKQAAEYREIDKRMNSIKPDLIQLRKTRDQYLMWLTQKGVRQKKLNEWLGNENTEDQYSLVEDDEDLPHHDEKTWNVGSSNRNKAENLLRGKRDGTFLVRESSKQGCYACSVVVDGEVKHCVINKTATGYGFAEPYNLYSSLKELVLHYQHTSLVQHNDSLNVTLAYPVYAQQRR
Chain of PI3-kinase p110-alpha/p85-alpha (P42336 whole entry): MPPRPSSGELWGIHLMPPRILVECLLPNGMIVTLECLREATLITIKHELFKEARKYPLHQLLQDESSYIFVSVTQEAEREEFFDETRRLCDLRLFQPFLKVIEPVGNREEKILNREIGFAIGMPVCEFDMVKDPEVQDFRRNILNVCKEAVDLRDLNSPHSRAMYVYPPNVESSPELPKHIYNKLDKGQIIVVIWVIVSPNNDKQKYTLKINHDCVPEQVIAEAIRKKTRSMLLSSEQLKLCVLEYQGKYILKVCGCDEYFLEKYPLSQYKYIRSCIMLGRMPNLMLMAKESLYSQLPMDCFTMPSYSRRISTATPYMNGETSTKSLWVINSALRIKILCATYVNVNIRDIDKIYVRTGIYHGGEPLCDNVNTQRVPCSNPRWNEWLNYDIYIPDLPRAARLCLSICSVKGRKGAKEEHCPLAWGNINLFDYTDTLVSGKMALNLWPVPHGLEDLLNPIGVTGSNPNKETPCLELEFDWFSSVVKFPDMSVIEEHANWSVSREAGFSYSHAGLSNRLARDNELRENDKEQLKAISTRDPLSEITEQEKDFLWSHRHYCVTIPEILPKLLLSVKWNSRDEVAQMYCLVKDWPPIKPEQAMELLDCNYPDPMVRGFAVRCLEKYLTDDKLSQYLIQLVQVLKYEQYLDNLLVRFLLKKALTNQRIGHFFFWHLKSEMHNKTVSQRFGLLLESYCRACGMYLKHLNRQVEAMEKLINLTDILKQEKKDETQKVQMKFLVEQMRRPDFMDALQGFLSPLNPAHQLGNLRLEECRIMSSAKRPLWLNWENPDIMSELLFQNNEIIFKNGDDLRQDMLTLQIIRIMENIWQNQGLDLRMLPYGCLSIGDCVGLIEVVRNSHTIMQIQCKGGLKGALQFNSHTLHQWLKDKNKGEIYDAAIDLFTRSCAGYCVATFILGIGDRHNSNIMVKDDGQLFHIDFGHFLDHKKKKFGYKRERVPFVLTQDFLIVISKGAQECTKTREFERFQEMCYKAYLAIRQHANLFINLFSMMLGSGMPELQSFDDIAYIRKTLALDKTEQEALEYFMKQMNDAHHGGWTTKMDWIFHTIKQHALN
T1 sequence (Q12809 whole entry): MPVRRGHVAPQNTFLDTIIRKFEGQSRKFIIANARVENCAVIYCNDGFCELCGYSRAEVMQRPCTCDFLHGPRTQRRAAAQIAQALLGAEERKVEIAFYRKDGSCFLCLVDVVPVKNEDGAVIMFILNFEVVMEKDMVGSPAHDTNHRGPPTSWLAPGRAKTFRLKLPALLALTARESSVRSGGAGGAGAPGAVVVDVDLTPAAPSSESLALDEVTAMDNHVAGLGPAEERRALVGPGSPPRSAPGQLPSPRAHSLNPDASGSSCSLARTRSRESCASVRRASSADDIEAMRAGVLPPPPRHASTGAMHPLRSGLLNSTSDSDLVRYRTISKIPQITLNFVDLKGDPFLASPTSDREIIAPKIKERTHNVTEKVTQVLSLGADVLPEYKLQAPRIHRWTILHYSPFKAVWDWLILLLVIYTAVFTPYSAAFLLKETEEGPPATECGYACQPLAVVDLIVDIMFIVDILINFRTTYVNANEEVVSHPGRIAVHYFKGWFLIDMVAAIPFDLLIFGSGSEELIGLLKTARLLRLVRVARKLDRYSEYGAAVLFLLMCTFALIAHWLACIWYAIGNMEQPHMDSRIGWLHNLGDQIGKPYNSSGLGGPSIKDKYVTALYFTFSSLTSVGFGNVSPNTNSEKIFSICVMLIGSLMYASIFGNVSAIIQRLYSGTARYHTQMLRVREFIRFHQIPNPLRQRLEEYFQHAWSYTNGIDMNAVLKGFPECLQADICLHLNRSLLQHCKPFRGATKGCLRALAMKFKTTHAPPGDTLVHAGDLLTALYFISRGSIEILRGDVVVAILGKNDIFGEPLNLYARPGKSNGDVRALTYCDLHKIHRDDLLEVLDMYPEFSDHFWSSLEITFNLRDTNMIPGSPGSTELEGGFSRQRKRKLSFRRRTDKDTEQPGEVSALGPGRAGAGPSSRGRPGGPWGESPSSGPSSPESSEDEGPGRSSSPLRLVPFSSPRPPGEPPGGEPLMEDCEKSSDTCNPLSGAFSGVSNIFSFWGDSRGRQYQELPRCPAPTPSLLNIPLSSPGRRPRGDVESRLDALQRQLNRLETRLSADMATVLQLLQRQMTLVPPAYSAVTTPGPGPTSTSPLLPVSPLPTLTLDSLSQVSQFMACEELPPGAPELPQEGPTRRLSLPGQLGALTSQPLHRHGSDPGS
Chain of Cytochrome P450 3A4 (P08684 whole entry, canonical isoform): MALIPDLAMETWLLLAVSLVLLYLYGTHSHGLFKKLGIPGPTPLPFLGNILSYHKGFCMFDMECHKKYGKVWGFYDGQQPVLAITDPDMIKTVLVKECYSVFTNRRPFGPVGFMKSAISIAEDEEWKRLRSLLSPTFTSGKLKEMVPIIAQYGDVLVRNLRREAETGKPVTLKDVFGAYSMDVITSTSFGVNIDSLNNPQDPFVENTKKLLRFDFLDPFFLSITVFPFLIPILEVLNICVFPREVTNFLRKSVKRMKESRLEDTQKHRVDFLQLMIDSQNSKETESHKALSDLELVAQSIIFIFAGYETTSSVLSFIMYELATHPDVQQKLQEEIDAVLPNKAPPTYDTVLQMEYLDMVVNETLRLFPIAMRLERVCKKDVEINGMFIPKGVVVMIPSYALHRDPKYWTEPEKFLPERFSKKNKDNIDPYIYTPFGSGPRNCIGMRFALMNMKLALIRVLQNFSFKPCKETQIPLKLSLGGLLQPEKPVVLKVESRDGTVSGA
Chain of Cytochrome P450 2C19 (P33261 whole entry, canonical isoform): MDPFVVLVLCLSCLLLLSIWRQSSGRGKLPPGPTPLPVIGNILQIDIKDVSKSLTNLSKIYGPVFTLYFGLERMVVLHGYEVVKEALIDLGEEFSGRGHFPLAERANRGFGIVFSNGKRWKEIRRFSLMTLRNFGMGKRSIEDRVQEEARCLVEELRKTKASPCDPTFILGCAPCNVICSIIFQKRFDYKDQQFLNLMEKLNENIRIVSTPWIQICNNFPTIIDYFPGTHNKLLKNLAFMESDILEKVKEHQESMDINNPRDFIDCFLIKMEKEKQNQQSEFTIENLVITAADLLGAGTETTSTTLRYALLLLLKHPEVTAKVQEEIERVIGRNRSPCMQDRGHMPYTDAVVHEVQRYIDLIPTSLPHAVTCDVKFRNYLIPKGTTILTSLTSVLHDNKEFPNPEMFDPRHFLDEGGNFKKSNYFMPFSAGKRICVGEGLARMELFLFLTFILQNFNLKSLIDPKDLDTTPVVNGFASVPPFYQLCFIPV

A word on the IC50: it is the concentration that inhibits the measured activity by half. Consider `Cc1cc(-c2nc(Oc3ccc(C(=O)N(C)C)cc3)nc(N3CCOCC3)n2)cnc1N`, for which the figures for the IC50 (in data set [1]; in the data set on A2780) were 460 nM and 1500 nM, respectively.
With `Cc1nc(N)sc1-c1nc(Oc2ccc(C(=O)N(C)C)cc2)nc(N2CCOCC2)n1`, the half-maximal inhibitory concentration (IC50) in data set [1] is 140 nM; with A2780, 1100 nM.
As to `CN(C)C(=O)c1ccc(Oc2nc(-c3cccc(O)c3)nc(N3CCOCC3)n2)cc1`, the IC50 in [1] was 10 nM; in the data set with A2780, 90 nM. In addition, the Drug uptake result in data set [2] was “Not Active”.
`CN(C)C(=O)c1ccc(Oc2nc(-c3cccc4[nH]nnc34)nc(N3CCOCC3)n2)cc1`: the IC50 (in data set [1]; in the data set on A2780) was above 10000 nM each time.
Broadly, the EC50 is the concentration that produces a half-maximal response. High values mean a need for much substance, low ones an effect from little substance. In general, AUC refers to the area under the concentration-time curve, a measure of exposure. As a reminder, the Cmax is the maximum level reached in the sampled fluid or tissue. For orientation: Tmax means the time at which the peak concentration occurs. With `CN(C)C(=O)c1ccc(Oc2nc(-c3ccnc4[nH]ccc34)nc(N3CCOCC3)n2)cc1`, the IC50 in [1] is 80 nM; with A2780 it was 370 nM; in data set [3], 220 nM; in [12] it was above 10000 nM; at Cytochrome P450 3A4, above 10000 nM; at Cytochrome P450 2C19, above 10000 nM. Besides, the IC50 on Cytochrome P450 2D6 was above 10000 nM. Further, the results for the EC50 in the data set with PC-3 and in the data set on SK-OV-3 were 300 nM and 370 nM, respectively. Also, the figures for the remaining at 2 h, 10 µM in data set [4], in [5] and in data set [6] were 77%, 68% and 92%, respectively. Further, the AUC in data set [7] came out at 16.8 µM·h. The concentration in data set [8] peaked (Cmax) at 3080 nM. Moreover, the Tmax in [9] came out at 1 h. Moreover, the half-life in data set [10] is 2.8 h. The outcome in the data set listed under Homo sapiens was Active. Further, the “inhibition (INH)” value in data set [11] is “Not Active”.
In the case of `CN(C)C(=O)c1ccc(Oc2nc(-c3cccc4[nH]ccc34)nc(N3CCOCC3)n2)cc1`, the IC50 in [1] turned out to be 560 nM; in the data set with A2780 it was 900 nM.
Consider `CN(C)C(=O)c1ccc(Oc2nc(-c3cccc4[nH]ncc34)nc(N3CCOCC3)n2)cc1`, for which the IC50 worked out at 520 nM in the data set on A2780 and 1350 nM in data set [3]. The concentration giving a half-maximal response (EC50) in the data set on PC-3 turned out to be 1970 nM; in the data set on SK-OV-3, 520 nM. In addition, the remaining at 2 h, 10 µM was 83% in data set [4], 45% in [5] and 100% in data set [6]. In addition, the AUC in [7] came to 5.25 µM·h.
For the molecule `CN(C)C(=O)c1ccc(Oc2nc(-c3cnc(N)[nH]3)nc(N3CCOCC3)n2)cc1`, the IC50 is 900 nM in [1] and 2360 nM in the data set with A2780.
The matching figures for `Cc1nc(N)ccc1-c1nc(Oc2ccc(C(=O)N(C)C)cc2)nc(N2CCOCC2)n1`: 3400 nM and above 10000 nM.
On the same counts, the results for `Cc1cc(N)ncc1-c1nc(Oc2ccc(C(=O)N(C)C)cc2)nc(N2CCOCC2)n1` are above 10000 nM and above 10000 nM.
In the case of `CN(C)C(=O)c1ccc(Oc2nc(-c3cnc(N)nc3)nc(N3CCOCC3)n2)cc1`, the IC50 in data set [1] is 270 nM; in the data set on A2780, 560 nM; in [3] it was 960 nM. For the same molecule, the half-maximal effective concentration (EC50) worked out at 800 nM with PC-3 and 220 nM with SK-OV-3.
In the case of `CN(C)C(=O)c1ccc(Oc2nc(-c3ccc(N)nc3)nc(N3CCOCC3)n2)cc1`, the IC50 in data set [1] is 210 nM; in the data set on A2780 it was 200 nM; in data set [3], 200 nM; in data set [12] it was above 1000 nM; at Cytochrome P450 3A4, above 10000 nM; at Cytochrome P450 2C19, above 10000 nM. Besides, the half-inhibitory concentration (IC50) against Cytochrome P450 2D6 was above 10000 nM. The EC50 with PC-3 was 280 nM; in the data set with SK-OV-3, 210 nM. The figures for the remaining at 2 h, 10 µM in [4], in data set [5] and in [6] were 93%, 102% and 93%, respectively. The same molecule returned an AUC in data set [7] of 10.9 µM·h. Besides, the concentration in data set [8] peaked (Cmax) at 2010 nM. For the same molecule, in data set [9], the Tmax is 1.4 h. Moreover, the half-life in data set [10] is 2.7 h. In the data set filed under Homo sapiens, the outcome was Active. Also, the “inhibition (INH)” value in data set [11] was “Not Active”.
